# LMPTP block: LMPTP phosphatase inhibitors, primary screen, biochemical, fluorescence intensity, uHTS. 360,000 tested, 0.22% active. inhibition, % at 20 µM. recombinant LMPTP-A, OMFP fluorogenic substrate. Low molecular weight phosphotyrosine protein phosphatase (Homo sapiens), P24666. AID 651560, 2012;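 active = compounds that cut the enzyme signal by at least half of the control window in the single-dose screen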;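 note: plate controls were DMSO wells with enzyme plus substrate for no effect and substrate without enzyme for full effect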
# Target sequence (P24666 whole entry, looked up): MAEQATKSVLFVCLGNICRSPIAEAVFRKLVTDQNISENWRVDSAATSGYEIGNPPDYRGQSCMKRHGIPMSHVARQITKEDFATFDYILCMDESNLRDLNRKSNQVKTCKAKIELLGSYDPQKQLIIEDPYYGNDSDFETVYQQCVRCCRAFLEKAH
#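 Test system – LMPTP-A enzyme · Amount – LMPTP-A at 0.625 nM final in the reaction · Buffer or medium – Bis-Tris pH 6.0, DTT, detergent · Reagent – OMFP 400 µM · Doses – single 20 µM dose · Schedule – reaction 50 min, room temperature, dark · Detection – fluorescence intensity of OMFP turnover product · Evaluation – percent inhibition versus substrate-only and uninhibited controls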
# SUMO1 PPI mod: modulators of SUMO1 protein-protein interactions, primary screen, biochemical, uHTS; Small ubiquitin-related modifier 1 (Homo sapiens), P63165; SUMO1 binding to a labelled peptide, TR-FRET, 1 h; inhibition, % at 20 µM; 360,000 tested, 0.33% active; in the data active = inhibition above about 37%
# Target sequence (P63165 whole entry, looked up): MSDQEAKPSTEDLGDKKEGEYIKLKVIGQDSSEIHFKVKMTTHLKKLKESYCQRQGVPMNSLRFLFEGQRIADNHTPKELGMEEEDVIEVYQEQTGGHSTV
# DNMT1 inh: human DNMT1 methyltransferase inhibitors, primary screen, biochemical, molecular beacon, fluorescence, HinP1I cleavage, uHTS. inhibition (reported as % activation of signal), % at 10 µM. 360,000 tested, 0.83% active. AID 588458, 2011. DNA (cytosine-5)-methyltransferase 1 (Homo sapiens), P26358; in the data active = inhibition above about 50%
# STEP inh: STEP phosphatase inhibitors, primary screen, biochemical, fluorescence intensity, uHTS; recombinant STEP, OMFP fluorogenic substrate; inhibition, % at 20 µM; Tyrosine-protein phosphatase non-receptor type 5 (Homo sapiens), P54829; 360,000 tested, 0.25% active;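 active = inhibition at 20 µM, scaled per plate between control wells, above about 37%, limit read from the data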;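 note: 0% = DMSO with enzyme and substrate and 100% = substrate only without enzyme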
#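 Material: STEP (striatal-enriched tyrosine phosphatase) enzyme, cell-free | Medium: 50 mM Bis-Tris pH 6.0 with 2.5 mM DTT and 0.005% Tween 20 | Read-out: Percent inhibition scaled to no-enzyme and uninhibited-enzyme controls, plate-pattern corrected | Signal: Fluorescence read at 480 nm ex / 540 nm em | Times: 20 min reaction, room temperature, in the dark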
# Scp-1 inhibitor: Scp-1 phosphatase inhibitors, primary screen, biochemical, colorimetric, uHTS; Carboxy-terminal domain RNA polymerase II polypeptide A small phosphatase 1 (Homo …; Recombinant Scp1, phosphopeptide, malachite green phosphate absorbance; inhibition, % at 20 µM; 340,000 tested, 0.88% active;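 active = inhibition above about 50% at 20 µM, limit read from the data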;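 note: plate controls were DMSO wells with enzyme for no effect and wells lacking enzyme for full effect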
# Target sequence (Q9GZU7 76-261 limits assumed): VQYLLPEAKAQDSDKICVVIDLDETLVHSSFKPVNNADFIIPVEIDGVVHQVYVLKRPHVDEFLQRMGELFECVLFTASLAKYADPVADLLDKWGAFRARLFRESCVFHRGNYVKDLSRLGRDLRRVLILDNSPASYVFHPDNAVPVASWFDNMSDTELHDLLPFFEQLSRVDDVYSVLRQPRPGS
#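 Test system: SCP-1 phosphatase catalytic domain, residues 76-261; measured by: colorimetric phosphate reagent with accelerator and stabiliser, absorbance at 630 nm; timing: enzyme reaction 45 min at room temperature, colour 5 min, stabilisation 30 min; also added: Phosphorylated 17-residue peptide substrate; compound dosing: one concentration, 20 µM, with 1.0% DMSO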
# UBC9 SUMO inh: inhibitors of in vitro SUMOylation cascade, primary screen, biochemical, HTRF, uHTS | SUMO-conjugating enzyme UBC9 (Homo sapiens), P63279 | HTRF SUMOylation assay, SAE1/SAE2 + UBC9 | inhibition, % at 35 µM | 290,000 tested, 0.36% active | AID 2006, 2009; in the data active = inhibition above about 50%, passing the limit was not always enough
# Starred values were filed as active, the others as inactive; ? = inconclusive; nt = no result shown. Shown are actives, neighbours in structure and some others; about 1.9% of the full set was active somewhere.
SMILES,LMPTP block,SUMO1 PPI mod,DNMT1 inh,STEP inh,Scp-1 inhibitor,UBC9 SUMO inh
N#C/C(C(=O)NCCc1ccccc1)=C1/N=C(NC(=O)c2cccs2)c2ccccc21,0,48*,16,2,-7,14
CCC1Cc2c(nc(N)c3c(N)nc(N4CCOCC4)c(C#N)c23)O1 (stereo not drawn),-2,16,-19,1,-2,28
CC(=O)N1CCc2c(sc(NC(=O)C3CCCCC3)c2C(N)=O)C1,-1,5,-10,-1,-13,-10
O=C1C=CC(=O)c2c(O)c(N3CCN(CCO)CC3)c(Cl)c(O)c21,76*,91*,103*,27,73*,nt
COc1ccc(NC(=O)CSc2nnc(-c3ccncc3)o2)c([N+](=O)[O-])c1,0,-18,-2,4,-7,11
C=CCc1cccc2cc(C(=O)Nc3ccc(S(=O)(=O)Nc4nnc(CC)s4)cc3)c(=O)oc12,1,5,8,91*,101*,22
CCCN(C(=S)Nc1ccccc1)C1CCS(=O)(=O)C1 (stereo not drawn),2,-4,2,2,3,-1
CN(C)CCCN1C(=O)c2cccc3c([N+](=O)[O-])ccc(c23)C1=O,1,-27,69*,-3,-2,6
O=c1[nH]cnc2ccc([N+](=O)[O-])cc12,0,-33,0,-3,-1,35
O=C1NC[C@@H](CCCCN2CCN(CCc3ccc(O)cc3)C(=O)C2=O)N(Cc2ccccc2)C1=O,0,3,nt,nt,nt,nt
C=CCc1cccc2cc(C(=O)Nc3ccc(F)cc3)c(=O)oc12,0,1,9,1,-8,0
COc1ccc(-c2nc3ccc(Cl)cn3c2Cc2cccc(Cl)c2)cc1OC,3,6,-11,0,nt,nt
Cc1ccc(S(=O)(=O)Nc2ccc(S(=O)(=O)Nc3cc(C)nc(C)n3)cc2)cc1,-1,9,1,-2,-8,14
CCOC(=O)NNc1ccc2nonc2c1[N+](=O)[O-],nt,nt,nt,nt,17,77*
Nc1c(C(=O)NCC2CCCO2)sc2nc3c(c(-c4ccco4)c12)CC/C3=C\c1ccco1 (stereo not drawn),70*,69*,101*,37*,81*,?
COc1ccc(C(=O)NC(=O)COC(=O)c2ccc3ncsc3c2)cc1,nt,nt,nt,nt,nt,68*
O=C1c2ccccc2C(=O)c2c(O)c(O)cc(O)c21,66*,36,79*,24,76*,nt
O=C1C=CC(=O)c2c(O)c(N3CCN(CCOCCO)CC3)c(Br)c(O)c21,77*,109*,98*,86*,70*,nt
O=C(NCCO)Nc1ccc2nc(-c3ccco3)c(-c3ccco3)nc2c1,nt,nt,nt,nt,nt,98*
O=[N+]([O-])c1ccc(/C=N/Nc2ncc(Br)cn2)cc1,14,4,14,19,2,-13
CCC1=NN(C(=O)c2cccc([N+](=O)[O-])c2)C(O)(c2ccc(C)cc2)C1 (stereo not drawn),0,-15,16,7,-7,2
O=C(O)c1cc(-c2ccc(/C=C3/SC(=S)N(Cc4ccccc4)C3=O)o2)ccc1Cl,71*,36,83*,-22,57*,46
COc1ccc(OC)c(NC(=O)CCN2CCN(c3ccccc3OC)CC2)c1,0,2,0,-3,-6,-3
O=C(O)CSc1cc(NS(=O)(=O)c2ccc(Br)cc2)c2ccccc2c1O,5,23,23,7,-8,76*
O=C(O)c1cc2c(s1)-c1ccccc1CC2,-1,-8,1,-5,-7,5
Cc1cccc(C)c1NC(=O)CNC(=O)c1cn(-c2ccccc2)nc1-c1ccccc1,0,0,-1,-1,-5,-9

# Source: PubChem BioAssay (Sanford-Burnham Center for Chemical Genomics)
